The text below walks through data of ChEMBL document CHEMBL1123247, “Nucleoside conjugates. 7. Synthesis and antitumor activity of 1-beta-D-arabinofuranosylcytosine conjugates of ether lipids” (J Med Chem, 1986).

Test [1] has as its system P388. The test is described as follows: Antitumor activity was determined against the ip implanted P388 leukemia in mice by 45-day survivors in mice at 200 mg/kg (1 qd treatment schedule) dosage. The note with it: route intraperitoneal. In kind it is functional, Mus musculus. Summed up:
(§1)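 DBA/2J mice, 23-33 g, in groups of 6, were inoculated ip with 1×10^6 P388 cells on day 0. Dosing was ip from 24 h on the stated schedules, in 0.9% NaCl with 0.5% Tween-80 (sonicated solution or suspension). Survival was followed daily until death or 45 days. Median T/C was calculated from survivors per NCI protocols, with ILS = (T/C − 1) × 100.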

The test system of test [2] is L1210. The test is described as follows: Antitumor activity against ip implanted L1210 leukemia in mice expressed as active dose range (1 qd treatment schedule) required to produce increase in life span by >25% was determined; Range is 100-250. In kind it is functional, Mus musculus. Summed up:
(§2)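 DBA/2J mice, groups of 6 (23-28 g), were inoculated ip with 1 × 10^6 L1210 cells on day 0. Dosing was ip from 24 h, in 0.9% NaCl with 0.5% Tween-80 (sonicated solution or suspension). Mice were observed daily until death or day 45. Median survival T/C followed NCI protocols, and ILS = (T/C − 1) × 100. Active range means doses giving ILS ≥25%; optimal dose means greatest ILS.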

Test [3] concerns L1210. In words: Antitumor activity against the ip implanted L1210 leukemia in mice expressed as optimal dose (1 qd treatment schedule) required to produce greatest increase in life span was determined. In kind it is functional, Mus musculus. Put shortly: as §2
For test [4], the system named is L1210. The test is described as follows: Antitumor activity was determined against the ip implanted L1210 leukemia in mice by percent median survival rate (treated/control) at 200 mg/kg (treatment of 1qd schedule) dosage; 19.5/7.0. In kind it is functional, Mus musculus. The note with it: route intraperitoneal. Put shortly:
(§3)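 DBA/2J mice, 23-28 g, in groups of 6, were inoculated ip with 1×10^6 L1210 cells on day 0. Dosing was ip starting 24 h later on the stated daily schedules. Conjugates were given as sonicated solutions and reference prodrugs as suspensions in 0.9% NaCl with 0.5% Tween-80. Mice were observed daily until death or 45 days. Median survival T/C was calculated from survivors per NCI protocols.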

In test [5] the test system is P388. The test is described as follows: Antitumor activity was determined against the ip implanted P388 leukemia in mice by percent median survival rate (treated/control) at 200 mg/kg (1 qd treatment schedule) dosage; >45.0/12.0. In kind it is functional, Mus musculus. The note with it: route intraperitoneal.
Test [6] relates to L1210. The test is described as follows: Antitumor activity was determined against the ic implanted L1210 lymphoid leukemia in mice by percent increase in life span at 300 mg/kg (1 qd treatment schedule) dosage. In kind it is functional, Mus musculus. Summed up:
(§4)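 DBA/2J mice, groups of 6 (26-32 g), got 1 × 10^5 L1210 cells ic on day 0. Dosing was ip starting 24 h later, as a sonicated solution or suspension in 0.9% NaCl with 0.5% Tween-80, over a wide dose range. Mice were followed daily until death. Median survival T/C was taken from survivors per NCI protocols, and ILS = (T/C − 1) × 100. Active range means doses giving ILS ≥25%; optimal dose means greatest ILS.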

Test [7] has as its system P388. In words: Antitumor activity was determined against the ip implanted P388 leukemia in mice by change in […] at 200 mg/kg (1 qd treatment schedule) dosage. In kind it is functional, Mus musculus. The conditions noted are these: route intraperitoneal. Summed up:
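P388 leukemia, 1×10^6 cells implanted ip on day 0 into DBA/2J mice, groups of 6 (wt 23-33 g). Dosing ip started 24 h post-inoculation, vehicle 0.9% NaCl containing 0.5% Tween-80. Animals were observed daily until death or 45 days. Outputs were weight change, median survival T/C from survivors per NCI protocols, and %ILS = (T/C − 1) × 100.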

The subject of test [8] is P388. In words: Antitumor activity was determined against the ip implanted P388 leukemia in mice by range in survival days at 200 mg/kg (1 qd treatment schedule) dosage; Range is 24->45. In kind it is functional, Mus musculus. The note with it: route intraperitoneal.
In test [9] the test system is L1210. The test is described as follows: Antitumor activity was determined against the ip implanted L1210 leukemia in mice by 45-day survivors in mice at 200 mg/kg (treatment of 1qd schedule) dosage. In kind it is functional, Mus musculus. The conditions noted are these: route intraperitoneal. Summed up:
(§5)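 DBA/2J mice in groups of 6 (wt 23-28 g) were inoculated ip with 1×10^6 L1210 cells on day 0. Dosing was ip from 24 h, in 0.9% NaCl with 0.5% Tween-80 (conjugates sonicated), across a range of doses. Mice were observed daily until death or 45 days. Median T/C was computed from survivors per NCI protocols, and ILS = (T/C − 1)×100.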

In test [10] the test system is L1210. In words: Antitumor activity against the ic implanted L1210 lymphoid leukemia in mice expressed as optimal dose (1 qd treatment schedule) required to produce greatest increase in life span was determined. In kind it is functional, Mus musculus. Summed up:
as §4

Test [11] has as its system L1210. In words: Antitumor activity was determined against the ip implanted L1210 leukemia in mice by change in […] at 200 mg/kg (treatment of 1qd schedule) dosage. The note with it: route intraperitoneal. In kind it is functional, Mus musculus. Put shortly:
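DBA/2J mice, 6 per group (wt 23-28 g), inoculated ip with 1×10^6 L1210 cells on day 0. Treatment was given ip in 0.9% NaCl with 0.5% Tween-80, starting 24 h later. Weight change was taken on day 8. Mice were observed daily until death or 45 days. Median survival T/C and %ILS = (T/C − 1) × 100 came from survivors per NCI protocols, and 45-day survivors were counted.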

Test [12] deals with L1210. In words: Antitumor activity was determined against the ip implanted L1210 leukemia in mice by range in survival days at 200 mg/kg (treatment of 1qd schedule) dosage; Range is 14-23. In kind it is functional, Mus musculus. The conditions noted are these: route intraperitoneal. Put shortly:
as §3

In test [13] the test system is L1210. The test is described as follows: Antitumor activity was determined against the ic implanted L1210 lymphoid leukemia in mice by change in body weight at 300 mg/kg (1 qd treatment schedule) dosage.
The test system of test [14] is L1210. The test is described as follows: Antitumor activity was determined against the ic implanted L1210 lymphoid leukemia in mice by median survival time at 300 mg/kg (1 qd treatment schedule) dosage; 14.5/7.0.
Test [15] relates to L1210. In words: Antitumor activity was determined against the ic implanted L1210 lymphoid leukemia in mice by range in survival days at 300 mg/kg (1 qd treatment schedule) dosage; Range is 14-18. In kind it is functional, Mus musculus.
Test [16] deals with L1210. The test is described as follows: Antitumor activity was determined against the ip implanted L1210 leukemia in mice by percent increase in life span at 200 mg/kg (treatment of 1qd schedule) dosage. In kind it is functional, Mus musculus. The conditions noted are these: route intraperitoneal. Summed up: as §5
For test [17], the system named is P388. The test is described as follows: Antitumor activity was determined against the ip implanted P388 leukemia in mice by percent increase in life span at 200 mg/kg (1 qd treatment schedule) dosage. In kind it is functional, Mus musculus. The note with it: route intraperitoneal. Put shortly: as §1
Test [18] relates to P388. In words: Antitumor activity against the ip implanted P388 leukemia in mice expressed as optimal dose (1 qd treatment schedule) required to produce greatest increase in life span was determined. In kind it is functional, Mus musculus. Summed up: (§6)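 P388 leukemia: 1 × 10^6 cells were given ip on day 0 to DBA/2J mice, groups of 6 (23-33 g). Treatment was ip from 24 h after inoculation, vehicle 0.9% NaCl with 0.5% Tween-80. Mice were observed daily until death or 45 days. Median survival T/C was calculated from survivors per NCI protocols, and ILS = (T/C − 1) × 100. Active range means doses giving ILS ≥25%; optimal dose means greatest ILS.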

Test [19] relates to P388. The test is described as follows: Antitumor activity against ip implanted P388 leukemia in mice expressed as active dose range (1 qd treatment schedule) required to produce increase in life span by >25% was determined; Range is 200-300. In kind it is functional, Mus musculus. Summed up: as §6

In general, T/C refers to the result in the treated group divided by that in the control group, in per cent.

On to `CCCCCCCCCCCCCCCC(=O)Nc1ccn([C@@H]2O[C@H](CO)[C@@H](O)[C@@H]2O)c(=O)n1`, for which the Survivors stood at 5 in the test on P388 [1] and 0 in the test with L1210 [9]. The figures for the Active dose range in the test on L1210 [2] and with P388 [19] were 100 mg/kg/day and 200 mg/kg/day, respectively. Besides, the Optimal dose is 200 mg/kg/day in the test on L1210 [3], 300 mg in the test with L1210 [10] and 200 mg in the test on P388 [18]. In addition, the median survival time with L1210 [4] came out at 19.5 days; with L1210 [14], 14.5 days. In the test on P388 [5], this molecule gave a T/C of over 45%. Moreover, the ILS with L1210 [6] is on record as 107; in the test on L1210 [16], 179; in the test on P388 [17] it was over 275. Moreover, the Weight change is 0.75 g mouse-1 with P388 [7], -0.5 g mouse-1 in the test on L1210 [11] and -2.04 g mouse-1 in the test with L1210 [13]. The Range was determined as 24 with P388 [8], 14 with L1210 [12] and 14 in the test with L1210 [15].
